We go through 57 compounds from ChEMBL document CHEMBL4041481, “Linker-switch approach towards new ATP binding site inhibitors of DNA gyrase B” (Eur J Med Chem, 2017).

What is called IC50 is the concentration that inhibits the measured activity by half. As a reminder, the Kd is the constant that tells how readily two partners part at equilibrium. A higher Kd goes with weaker binding.

Assay [1] has as its target DNA gyrase subunit B (Escherichia coli) (UniProt P0AES6). The experiment in a line: Inhibition of Escherichia coli DNA ATCC 25922 gyrase B assessed as residual activity at 100 uM using relaxed pNO1 DNA as substrate incubated for 30 mins and measured by sybrGOLD staining based fluorescence assay. The note with it: Escherichia coli ATCC 25922. In short, it runs like this: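 Gyrase supercoiling with 1.5 U enzyme and 0.75 µg relaxed pNO1 plasmid. 30 min at 37 °C, stopped with pH 5.0 TF buffer. Triplex capture on immobilized biotinylated oligonucleotide, 30 min at room temperature. Residual activity at 100 µM; 1% DMSO negative control.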

Assay [2] is described as follows: Inhibition of Staphylococcus aureus DNA gyrase using relaxed pBR322 DNA as substrate after 3 hrs by agarose electrophoresis.
A short description of assay [3]: Inhibition of Escherichia coli DNA gyrase using relaxed pBR322 DNA as substrate after 3 hrs by agarose electrophoresis.
In assay [4] the target is T1, DNA gyrase subunit B (Escherichia coli, UniProt P0AES6). The experiment in a line: Inhibition of Escherichia coli ATCC 25922 DNA gyrase B using relaxed pNO1 DNA as substrate incubated for 30 mins and measured by sybrGOLD staining based fluorescence assay.
In assay [5] the target is DNA gyrase subunit B (Staphylococcus aureus, UniProt P0A0K8). As to the kind of experiment: Inhibition of Staphylococcus aureus DNA gyrase B using relaxed pNO1 DNA as substrate incubated for 30 mins and measured by sybrGOLD staining based fluorescence assay.
DNA gyrase subunit B (Staphylococcus aureus, UniProt P0A0K8), sequence (P0A0K8 whole entry): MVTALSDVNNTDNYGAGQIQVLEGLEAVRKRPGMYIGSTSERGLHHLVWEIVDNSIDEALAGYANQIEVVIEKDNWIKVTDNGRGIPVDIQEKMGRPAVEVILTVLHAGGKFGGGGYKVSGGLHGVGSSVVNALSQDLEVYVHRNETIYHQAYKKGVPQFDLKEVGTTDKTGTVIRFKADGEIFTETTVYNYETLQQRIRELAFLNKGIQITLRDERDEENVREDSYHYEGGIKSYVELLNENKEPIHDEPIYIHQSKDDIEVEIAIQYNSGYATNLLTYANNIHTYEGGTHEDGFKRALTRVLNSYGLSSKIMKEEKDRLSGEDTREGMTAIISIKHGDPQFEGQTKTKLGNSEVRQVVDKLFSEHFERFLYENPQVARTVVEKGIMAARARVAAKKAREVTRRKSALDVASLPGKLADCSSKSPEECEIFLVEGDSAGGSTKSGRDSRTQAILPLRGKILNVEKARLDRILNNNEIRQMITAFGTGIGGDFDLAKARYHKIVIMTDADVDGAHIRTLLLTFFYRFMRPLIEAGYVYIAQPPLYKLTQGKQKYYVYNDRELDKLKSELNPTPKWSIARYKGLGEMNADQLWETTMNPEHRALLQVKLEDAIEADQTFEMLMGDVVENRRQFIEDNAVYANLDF
The target of assay [6] is T1, DNA gyrase subunit B. The experiment in a line: Binding affinity to Escherichia coli ATCC 25922 DNA gyrase B by surface plasmon resonance assay. Put shortly:
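Running buffer: 10 mM Hepes, 150 mM NaCl, 3 mM EDTA, 0.005% P20, pH 7.4, plus 1% DMSO. Injections at 30 µL/min for 90 s, 120 s dissociation. At least eight concentrations, three parallel titrations. Kd from 1:1 steady-state fit of responses 5 s before injection end.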
(Surface plasmon resonance follows binding to a sensor surface in real time, without labels.)

Assay [7] addresses DNA gyrase subunit B (Staphylococcus aureus) (UniProt P0A0K8). The experiment in a line: Inhibition of Staphylococcus aureus DNA gyrase B assessed as residual activity at 100 uM using relaxed pNO1 DNA as substrate incubated for 30 mins and measured by sybrGOLD staining based fluorescence assay. In short, it runs like this: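 Gyrase supercoiling with 1.5 U enzyme and 0.75 µg relaxed pNO1 plasmid. 30 min at 37 °C, stopped with pH 5.0 TF buffer. Triplex capture on immobilized biotinylated oligonucleotide, 30 min at room temperature. Washed, SybrGOLD-stained, fluorescence 485/535 nm. Residual activity at 100 µM; 1% DMSO negative control.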

Each structure is given as a SMILES string. A value given as a limit tells only on which side of the number the result lay.

DNA gyrase subunit B (Staphylococcus aureus), sequence (P0A0K8 2-644 limits assumed): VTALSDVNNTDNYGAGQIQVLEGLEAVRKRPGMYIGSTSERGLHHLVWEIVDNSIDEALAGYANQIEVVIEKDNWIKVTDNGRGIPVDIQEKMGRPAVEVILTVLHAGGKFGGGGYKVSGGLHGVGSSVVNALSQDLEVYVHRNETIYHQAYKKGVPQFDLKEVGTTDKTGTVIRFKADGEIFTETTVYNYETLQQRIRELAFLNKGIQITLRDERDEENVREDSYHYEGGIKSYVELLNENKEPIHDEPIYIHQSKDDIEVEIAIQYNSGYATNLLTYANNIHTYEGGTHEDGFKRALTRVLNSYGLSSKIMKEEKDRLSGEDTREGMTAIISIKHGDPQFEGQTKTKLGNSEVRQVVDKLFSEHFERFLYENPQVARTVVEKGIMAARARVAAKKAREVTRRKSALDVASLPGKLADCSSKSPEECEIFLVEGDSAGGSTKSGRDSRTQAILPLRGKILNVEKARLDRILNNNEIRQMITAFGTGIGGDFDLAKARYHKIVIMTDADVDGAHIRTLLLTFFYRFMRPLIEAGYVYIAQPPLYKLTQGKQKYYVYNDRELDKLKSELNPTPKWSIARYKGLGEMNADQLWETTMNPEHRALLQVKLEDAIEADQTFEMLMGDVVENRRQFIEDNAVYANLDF

For `C=CCN(C(=O)c1cc2ccccc2[nH]1)C1CCN(C(=O)CCC(=O)O)CC1`, the Activity in assay [1] was 100%. As to `N#Cc1ccc(C(=O)N2CCC(NC(=O)c3cc(Br)c(Br)[nH]3)CC2)cc1`, the Activity in assay [1] came out at 100%.

On to `C=CCN(C(=O)c1cc2ccccc2[nH]1)C1CCN(C(=O)CCC(=O)OC)CC1`, for which, in assay [1], the Activity amounted to 100%. As for `CO[C@@H]1[C@@H](OC(N)=O)[C@@H](O)[C@H](Oc2ccc3c(O)c(NC(=O)c4ccc(O)c(CC=C(C)C)c4)c(=O)oc3c2C)OC1(C)C` [NOVOBIOCIN], the IC50 in assay [2] worked out at 0.01 µM; in assay [3], 0.08 µM. Take `O=C(O)CCNC(=O)[C@H]1CC[C@H](NC(=O)c2cc(Br)c(Br)[nH]2)CC1`: the Activity in assay [1] was 100%. For `COC(=O)CCNC(=O)[C@H]1CC[C@H](NC(=O)c2cc(Br)c(Br)[nH]2)CC1`, in assay [1], the Activity amounted to 100%.

Consider `O=C(NC1CCN(C(=O)c2ccc(O)c(O)c2)CC1)c1cc(Cl)c(Cl)[nH]1`, for which the IC50 at DNA gyrase subunit B [4] was found to be 8.08 µM.

As to `O=C(O)CNC(=O)[C@H]1CC[C@@H](NC(=O)c2cc(Br)c(Br)[nH]2)CC1`, in assay [1], the Activity turned out to be 100%. On to `O=C(O)CCC(=O)N1CCC(NC(=O)c2cc3ccccc3[nH]2)CC1`, for which, in assay [1], the Activity was found to be 100%. For the compound `COC(=O)CNC(=O)[C@H]1CC[C@H](NC(=O)c2cc(Br)c(Br)[nH]2)CC1`, the Activity in assay [1] stood at 100%.

In turn, `O=C(O)CCNC(=O)[C@H]1CC[C@@H](NC(=O)c2cc(Br)c(Br)[nH]2)CC1` displayed an IC50 against DNA gyrase subunit B [4] of 100 µM. `COC(=O)c1ccc(C(=O)N2CCC(NC(=O)c3cc4ccccc4[nH]3)CC2)cc1`: the Activity in assay [1] is 88%. At DNA gyrase subunit B [4], `O=C(O)CNC(=O)[C@H]1CC[C@H](NC(=O)c2cc(Br)c(Br)[nH]2)CC1` displayed an IC50 of 15.1 µM. Turning to `O=C(O)CCC(=O)N1CCC(NC(=O)c2cc(Br)c(Br)[nH]2)CC1`, the figures for the IC50 at DNA gyrase subunit B [4] and at DNA gyrase subunit B [5] (read-out: IC50) were 1.55 µM and 93.8 µM, respectively. The Kd at DNA gyrase subunit B [6] was 12.6 µM. Turning to `O=C(O)c1ccc(CN2CCC(NC(=O)c3cc(Br)c(Br)[nH]3)CC2)cc1`, the IC50 on DNA gyrase subunit B [4] is 63.1 µM. Also, the Activity in assay [7] was determined as 100%. In the case of `C=CCN(C(=O)c1cc(Br)c(Br)[nH]1)C1CCN(C(=O)CCC(=O)OC)CC1`, the Activity in assay [1] is 36%. `COC(=O)CCC(=O)N1CCC(NC(=O)c2cc3ccccc3[nH]2)CC1`: in assay [1], the Activity is 100%. With `COC(=O)c1cccc(CN2CCC(NC(=O)c3cc(Br)c(Br)[nH]3)CC2)c1`, the Activity in assay [1] is 100%. Consider `COC(=O)CCNC(=O)[C@H]1CC[C@@H](NC(=O)c2cc(Br)c(Br)[nH]2)CC1`, for which the Activity in assay [1] amounted to 100%. On to `Nc1ncc(C(=O)N2CCN(C(=O)c3c[nH]c4ccccc34)CC2)[nH]1`, for which the Activity in assay [1] worked out at 100%.

Take `Cc1[nH]c(C(=O)NC2CCN(C(=O)CCC(=O)O)CC2)c(Cl)c1Cl`: half-maximal inhibition at DNA gyrase subunit B [4] (IC50) was put at 0.48 µM. Compound `O=C(O)c1ccc(C(=O)N2CCC(NC(=O)c3cc(Br)c(Br)[nH]3)CC2)cc1` had an IC50 against DNA gyrase subunit B [4] of 14.9 µM. Further, in assay [7], the Activity was determined as 84%. On DNA gyrase subunit B [6], this compound yielded a Kd of 256 µM. Take `O=C(O)CCNC(=O)[C@H]1CC[C@H](CNC(=O)c2cc(Br)c(Br)[nH]2)CC1`: the Activity in assay [1] was found to be 100%. Still for that read-out and setting: the value for `COC(=O)CCC(=O)N1CCC(NC(=O)c2ccc[nH]2)CC1` was 100%. Take `CC(C)(C)OC(=O)N1CCC(NC(=O)c2cc(Br)c(Br)[nH]2)CC1`: the IC50 on DNA gyrase subunit B [4] was greater than 50 µM. `O=C(O)c1ccc(C(=O)N2CCC(NC(=O)c3cc4ccccc4[nH]3)CC2)cc1`: in assay [1], the Activity is 100%. On the same count and under the same terms, as for `COC(=O)CNC(=O)[C@H]1CC[C@H](CNC(=O)c2cc(Br)c(Br)[nH]2)CC1`, the figure is 100%. In turn, `COC(=O)c1ccc(C(=O)N2CCC(NC(=O)c3cc(Br)c(Br)[nH]3)CC2)cc1` registered an IC50 against DNA gyrase subunit B [4] of 480 µM. Take `COC(=O)CC(=O)N1CCC(NC(=O)c2cc3ccccc3[nH]2)CC1`: the Activity in assay [1] was 100%. For `O=C(O)c1cccc(CN2CCC(NC(=O)c3cc(Br)c(Br)[nH]3)CC2)c1`, the IC50 at DNA gyrase subunit B [4] was 49.5 µM. Also, the Activity in assay [7] was determined as 100%. Further, binding on DNA gyrase subunit B [6] was characterised by a dissociation constant (Kd) of 11.2 µM. `COC(=O)CCC(=O)N1CCC(NC(=O)c2cc(Br)c(Br)[nH]2)CC1` returned an IC50 on DNA gyrase subunit B [4] of 20.9 µM. With `O=C(O)CC(=O)N1CCN(C(=O)c2cc(Br)c(Br)[nH]2)CC1`, the IC50 against DNA gyrase subunit B [4] is 1080 µM; against DNA gyrase subunit B [5], “Not Active”. `Nc1ncc(C(=O)N2CCN(C(=O)c3cccnc3)CC2)[nH]1`: the Activity in assay [1] was 100%. In the case of `O=C(O)CCC(=O)N1CCC(NC(=O)c2ccc[nH]2)CC1`, the Activity in assay [1] worked out at 100%. As for `COC(=O)CCCC(=O)N1CCC(NC(=O)c2cc(Br)c(Br)[nH]2)CC1`, inhibition on DNA gyrase subunit B [4] was half-maximal at 11.2 µM (IC50). For `O=C(NC1CCN(C(=O)c2ccc(O)c(O)c2)CC1)c1cc(Br)c(Br)[nH]1`, the IC50 against DNA gyrase subunit B [4] amounted to 2.84 µM. As for `COC(=O)CCNC(=O)[C@H]1CC[C@H](CNC(=O)c2cc(Br)c(Br)[nH]2)CC1`, the Activity in assay [1] is 100%. `COC(=O)CC(=O)N1CCC(NC(=O)c2cc(Br)c(Br)[nH]2)CC1` gave an IC50 at DNA gyrase subunit B [4] of 13.7 µM. In the case of `COC(=O)CNC(=O)[C@H]1CC[C@@H](NC(=O)c2cc(Br)c(Br)[nH]2)CC1`, the Activity in assay [1] stood at 100%.

In the case of `COC(=O)CC(=O)N1CCN(C(=O)c2cc(Br)c(Br)[nH]2)CC1`, in assay [1], the Activity was 78%. For the compound `Nc1ncc(C(=O)N2CCN(Cc3ccc[nH]3)CC2)[nH]1`, in assay [1], the Activity was 100%. Consider `COC(=O)CCC(=O)N1CCC(N(Cc2ccccc2)C(=O)c2cc(Br)c(Br)[nH]2)CC1`, for which the Activity in assay [1] amounted to 100%. Regarding `CCOC(=O)C(=O)N1CCC(NC(=O)c2cc(Br)c(Br)[nH]2)CC1`, 4.35 µM corresponded to half-maximal inhibition against DNA gyrase subunit B [4] (IC50). The Activity in assay [7] was determined as 74%. The compound `COC(=O)CCC(=O)N1CCC(NC(=O)c2[nH]c(C)c(Cl)c2Cl)CC1` returned an IC50 on DNA gyrase subunit B [4] of 20 µM. On DNA gyrase subunit B [4], `O=C(O)CC(=O)N1CCC(NC(=O)c2cc3ccccc3[nH]2)CC1` showed an IC50 of 100 µM. For `CC(C)(C)OC(=O)N1CCC(NC(=O)c2cc3ccccc3[nH]2)CC1`, the Activity in assay [1] is 100%.

As for `O=C(O)CCC(=O)N1CCC(N(Cc2ccccc2)C(=O)c2cc(Br)c(Br)[nH]2)CC1`, at DNA gyrase subunit B [4], it took 49.5 µM to reach half-maximal inhibition (IC50). The compound also showed a Kd on DNA gyrase subunit B [6] of 11.2 µM.

`O=C(O)CCC(=O)N1CCC(N(Cc2ccccc2)C(=O)c2cc3ccccc3[nH]2)CC1`: the Activity in assay [1] stood at 100%. On to `Nc1ncc(C(=O)N2CCN(C(=O)[C@@H]3CCCN3)CC2)[nH]1`, for which the Activity in assay [1] turned out to be 100%. With `C=CCN(C(=O)c1cc(Br)c(Br)[nH]1)C1CCN(C(=O)CCC(=O)O)CC1`, the Activity in assay [1] amounted to 29%. Consider `O=C(O)C(=O)N1CCC(NC(=O)c2cc(Br)c(Br)[nH]2)CC1`, for which 49.2 µM corresponded to half-maximal inhibition on DNA gyrase subunit B [4] (IC50). For `O=C(O)CCCC(=O)N1CCC(NC(=O)c2cc(Br)c(Br)[nH]2)CC1`, the IC50 against DNA gyrase subunit B [4] was determined as 3.18 µM. Further, the Activity in assay [7] turned out to be 71%. `COC(=O)CCC(=O)N1CCC(N(Cc2ccccc2)C(=O)c2cc3ccccc3[nH]2)CC1`: the Activity in assay [1] worked out at 100%.

On DNA gyrase subunit B [4], `O=C(O)CC(=O)N1CCC(NC(=O)c2cc(Br)c(Br)[nH]2)CC1` gave an IC50 of 10.8 µM. Further, the Activity in assay [7] was 80%. Take `Nc1ncc(C(=O)N2CCN(C(=O)c3ccc[nH]3)CC2)[nH]1`: the Activity in assay [1] is 100%.

`O=C(NC1CCN(C(=O)c2ccc(O)c(O)c2)CC1)c1cc2ccccc2[nH]1`: at DNA gyrase subunit B [4], the IC50 was 150 µM. As for `COC(=O)c1ccc(CN2CCC(NC(=O)c3cc(Br)c(Br)[nH]3)CC2)cc1`, in assay [1], the Activity was determined as 100%.
